# Bioassay records from PubChem BioAssay.
# SR-BI DiI-HDL act: SR-BI HDL lipid transfer activation; CHO ldlA[mSR-BI] cells, DiI-HDL uptake fluorescence, 3 h; 100 = double the neutral-control signal; hit rate 0.096% among 320,000; AID 504775; activation, % at 12.5 µM;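 active means mean replicate activation of at least 60% and every replicate at or above 60%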;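 further: 0% = median plate neutral-control signal and 100% = twice that signal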
#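 Assay system: LDL receptor-deficient CHO ldlA cells overexpressing murine SR-BI / Medium: BSA-supplemented, HEPES-buffered Ham's F12, pH 7.4 / Probe or stimulus: DiI-labelled HDL at 10 µg/mL final / Timing: compound with DiI-HDL co-incubation, 3 h at 37 °C / Technique: bottom-read cell fluorescence after medium removal, ex 550/em 595 nm / Measure: HDL uptake via cellular fluorescence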
# GSK3beta inhib: blocks human GSK3beta kinase activity. GST-GSK3beta kinase, ADP-Glo luminescence, 60 min; hits give low values. activity score (negative = inhibition), % at 10 µM. hit rate 0.038% among 300,000. AID 2097;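 active means more than half of replicate wells score below -50%, meaning over 50% inhibition versus plate controls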;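 further: 0% = median DMSO wells and -100% = median GW8510 positive control wells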
#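 test system = GST-tagged human GSK3beta kinase, cell-free | reagent = 25 µM ATP with peptide substrate | dosing = one dose of 10 µM per compound | schedule = 60 min reaction, RT | detection = luminescent ADP-Glo measurement of ADP formed | control set = DMSO neutral wells and GW8510 at 20 µM as positive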
# CDK5 p35 inh: CDK5/p35 (human) kinase inhibition | inhibition, % at 10 µM | Recombinant CDK5/p35, ADP-Glo luminescence, 60 min | Q00535+Q15078 | hit rate 0.01% among 330,000;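 active means highest replicate inhibition of at least 50% and at least 75% of replicates reaching 50%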;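 further: plate controls were DMSO neutral control for no effect and GW8510 at 10 µM for full effect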
# SR-BI DiI inh: mouse SR-BI HDL lipid transfer inhibition; inhibition, % at 12.5 µM; ldlA[mSR-BI] CHO cells, DiI-HDL uptake fluorescence, 3 h; hit rate 0.96% among 320,000;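 active means mean replicate inhibition of at least 70% and a set share of replicates each scoring 70 or more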;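 further: 0% = median of neutral control wells and 100% = median of positive control wells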
# GSK3 alpha inh: inhibitors of human GSK-3 alpha kinase | P49840 | ADP-Glo luminescence, 60 min | inhibition, % at 10 µM | hit rate 0.1% among 320,000;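 active means more than half of replicates show inhibition above 20%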;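 further: GST-tagged GSK-3 alpha with peptide substrate and 25 µM ATP; 0% = DMSO neutral wells and 100% = GW8510 positive control wells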
# Target sequence (P49840 whole entry, looked up): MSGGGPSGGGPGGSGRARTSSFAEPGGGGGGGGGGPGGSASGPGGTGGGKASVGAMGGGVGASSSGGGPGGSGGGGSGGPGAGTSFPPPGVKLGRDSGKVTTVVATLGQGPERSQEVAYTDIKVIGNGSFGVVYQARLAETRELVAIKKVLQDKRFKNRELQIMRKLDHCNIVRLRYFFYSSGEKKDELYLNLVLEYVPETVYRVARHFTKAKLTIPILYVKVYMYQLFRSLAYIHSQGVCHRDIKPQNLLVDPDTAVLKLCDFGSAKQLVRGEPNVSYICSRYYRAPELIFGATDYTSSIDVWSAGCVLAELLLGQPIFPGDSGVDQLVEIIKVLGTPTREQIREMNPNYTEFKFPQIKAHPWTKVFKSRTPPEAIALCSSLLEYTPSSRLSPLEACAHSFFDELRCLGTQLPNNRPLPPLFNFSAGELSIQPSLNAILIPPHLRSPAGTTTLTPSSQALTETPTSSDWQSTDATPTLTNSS
# The depositor's hits bear a star; . = not tested or not shown. Hits are enriched below; roughly 1.1% of the tested compounds scored in any of these assays.
SMILES,SR-BI DiI-HDL act,GSK3beta inhib,CDK5 p35 inh,SR-BI DiI inh,GSK3 alpha inh
CC1C/C(=N\NC(N)=S)c2cc(Cl)ccc2S1 (configuration not stated),-80.1,0.4,-0.2,80.1*,-1.5
CC(C(=O)c1ccccc1)n1c(N2CCOCC2)nc2c1c(=O)n(C)c(=O)n2C (configuration not stated),62.7*,1.1,-3.0,-62.7,1.3
COc1ccc(OCC(=O)Nc2ccc(N3CCN(C(=O)c4ccccc4C)CC3)cc2)cc1,-77.1,-1.1,-1.1,77.1*,0.7
CCOc1ccc(NC(=O)CN(C)C(=O)C2CC(=O)N(c3cccc(SC)c3)C2)cc1OCC (configuration not stated),-72.1,.,1.1,72.1*,.
CCOC(=O)C(=Cc1ccc(-c2ccsc2C(=O)OC)o1)C(=O)OCC,-75.8,0.0,-0.5,75.8*,0.5
COc1ccc2sc(-c3ccc(N(C)C)cc3)c(-c3cnc(OC)nc3)c2c1,-82.0,.,-1.0,82.0*,-0.5
Cc1cc(N2CCCC2)ccc1NC(=O)COc1ccccc1,-71.8,.,0.4,71.8*,.
C/C(=N\N1C(=O)c2ccccc2NC1c1ccco1)c1ccccc1O (configuration not stated),85.8*,-2.5,-2.6,-85.8,-0.2
O=C(CCCC(=O)NN=Cc1ccccc1Cl)NN=Cc1ccccc1Cl,-7.3,.,1.5,7.3,.
COc1ccccc1Nc1nc(NCCCN(C)C)nc(N)c1[N+](=O)[O-],-1.0,-82.8*,0.8,1.0,94.6*
Cc1ccc(C(=O)Nc2ccc(C(=O)N/N=C/c3ccc(C)o3)cc2)cc1,-79.7,0.9,-0.4,79.7*,-0.9
OCc1nc2ccccc2n1/N=C/c1cccs1,2.2,2.4,0.8,-2.2,-0.4
CCC(CC)NC(=O)CON=C1c2ccccc2-c2ccccc21,-72.4,2.0,1.4,72.4*,.
Cc1ccc(N/N=C(\C#N)C(N)=S)c(C)c1,-77.5,1.2,0.2,77.5*,5.2
Cc1ccc(NC(=O)/C(C#N)=N/Nc2ccc(C(=O)O)cc2)c(C)c1,27.4,0.1,1.0,-27.4,1.3
COc1ccc(C(=O)NNC2=C(C(=O)C(F)(F)F)CCC2)cc1,-94.9,-2.4,-0.2,94.9*,-2.1
O=C1CC(c2ccc(O)cc2)Oc2cc(O)cc(O)c21 (configuration not stated),-19.5,1.2,1.9,19.5,10.1
CCCN(CC(=O)Nc1ccc(Cl)cc1Cl)C(=O)c1ccc(=O)[nH]c1,13.9,1.5,0.2,-13.8,0.4
CCOc1cc(-c2nnc(-c3ccco3)o2)cc(OCC)c1OCC,-77.1,7.9,0.8,77.1*,-2.6
Cc1ccc(C2(c3noc(CN(C)Cc4cnn(C)c4)n3)CCCC2)cc1,121.9*,2.4,-0.8,-121.9,-0.5
O=S(=O)(c1ccc(-c2n[nH]c(=S)o2)cc1)N1CCCC1,.,2.8,-0.6,.,-1.0
O=C(NNC1=C(C(=O)C(F)(F)F)CCC1)c1ccc(Cl)cc1,-93.2,5.6,1.0,93.2*,-2.0
CC(=O)Nc1ccc(N(C(=O)CNC(=O)c2ccco2)C(C(=O)NCc2ccco2)c2ccccc2F)cc1 (configuration not stated),-4.3,-3.9,1.7,4.3,6.5
Cc1ccc(C(=O)N[C@H](C(=O)NC2CCCCCCC2)C(C)C)cc1,2.8,.,-0.1,-2.8,0.0
CCC(C)C(=O)N1c2ccccc2C(=C2SC(C(=O)OC)=C(C(=O)OC)S2)C(=S)C1(C)C (configuration not stated),-89.2,0.4,-0.2,89.2*,0.1
SMILES,SR-BI DiI-HDL act,GSK3beta inhib,CDK5 p35 inh,SR-BI DiI inh,GSK3 alpha inh
COc1ccc(-c2sc3ccccc3c2/C=C/c2ccc(OC)c(OC)c2)cc1,-81.5,.,-2.6,81.5*,-1.2
Cc1ccc(C2(c3noc(CN(C)CCCN4CCOCC4)n3)CCCC2)cc1,.,-0.3,.,.,1.4
O=C(N/N=C/C1=C(N2CCOCC2)C(=C\c2ccccc2)/CC1)Nc1ccccc1,-73.9,0.6,-0.8,73.9*,-5.0
Cc1ccc([N+](=O)[O-])cc1N(CC(=O)Nc1ccc(S(=O)(=O)Nc2cccc(C(F)(F)F)c2)cc1)S(C)(=O)=O,25.3,3.8,1.7,-25.3,.
CNC(=O)c1cccc(NC(=O)c2cc(-c3ccccc3)nc3c2cnn3C(C)C)c1,-82.2,.,-1.8,82.2*,-0.5
Oc1ccc(Br)cc1C=Nc1ccc2c3c(cccc13)CC2,-4.7,-1.4,0.5,4.7,.
C/C(=N\N1C(=O)c2ccccc2NC1c1ccccc1)c1ccccc1O (configuration not stated),-84.7,-0.8,1.4,84.7*,2.1
COCCN(Cc1ccc(C)c(Br)c1)C(=O)Cn1cnc(S(=O)(=O)N2CCCC2)c1,21.3,3.7,0.0,-21.3,-1.0
CC(=O)c1c(C)[nH]c(C(=O)OCC(=O)N(Cc2ccccc2)C(C)(C)C)c1C,-5.2,.,-0.1,5.2,.
CN(C)CC(C)(C)CNC(C(=O)Nc1ccc(Cl)cc1C(F)(F)F)c1ccccc1 (configuration not stated),1.2,-1.6,-0.7,-1.2,-1.1
COc1cccc(C(=O)N2CCCN(C)CC2)c1OC,0.3,6.6,0.3,-0.3,-3.2
CC(=O)NCCC(=O)Nc1cc(S(=O)(=O)N2CCCCC2)ccc1Oc1ccccc1,8.0,0.1,-2.6,-8.0,-2.2
CC1C(=O)C(C)C(c2ccc(Br)cc2)NC1c1ccc(Br)cc1 (configuration not stated),6.4,-2.5,-1.8,-6.4,-0.7
CCCOc1ccc(/C=N/Nc2ccccc2[N+](=O)[O-])c(OCCC)c1,-104.0,-0.5,1.3,104.0*,-2.9
CCNc1nc(N)c(C(=O)c2ccc(Cl)s2)s1,-6.6,-89.9*,5.9,6.6,97.9*
O=C(Nc1cccc(-c2ccc(N3CCOCC3)nn2)c1)c1ccc([N+](=O)[O-])cc1,-63.4,0.1,-0.9,63.4,-1.0
CCOc1cc(NC(=O)c2cccs2)c(OCC)cc1NC(=O)c1ccccn1,-68.0,-3.0,-0.4,68.0,-3.8
Cc1c(C(=O)NN)[nH]c2ccc([N+](=O)[O-])cc12,.,1.3,.,.,5.8
CC1(C(=O)OCC(=O)NC(=O)NCc2ccccc2)CC1(Cl)Cl (configuration not stated),62.5*,-2.6,-0.7,-62.5,-1.3
COc1ccccc1-c1sc2cc3c(cc2c1C#Cc1cncn1C)OCO3,-42.6,.,2.3,42.6,-0.8
CCOC(=O)C1=C(CN2CCN(C(=O)c3ccco3)CC2)NC(=O)NC1c1ccc(OC(C)C)cc1 (configuration not stated),-78.1,0.5,1.8,78.1*,-0.6
CCOc1cc(-c2nc(-c3ccncc3)no2)cc(OCC)c1OCC,-23.3,-1.4,-0.4,23.3,-7.3
CC1CC(=O)c2c(cc3c(-c4c(O)cc(O)c5c(O)c6c(cc45)OC(C)CC6=O)c(O)cc(O)c3c2O)O1 (configuration not stated),-116.9,0.8,-1.0,116.9*,3.1
C/C(CCc1ccc2c(c1)OCO2)=N\N=C1\NC(=O)CC(C(=O)Nc2ccccc2F)S1 (configuration not stated),-72.8,4.8,0.0,72.8*,-0.1
CCCc1cc(=O)[nH]c(SCCc2ccccc2)n1,11.5,3.8,-0.3,-11.5,-2.9
COc1ccc(-n2c(C)c([N+](=O)[O-])c3ccc(O)c(CN4CCCCC4)c32)cc1,.,3.9,-2.4,-13.1,50.7*
CCOc1ccc2ccccc2c1/C=N\NC(=O)OC,-25.6,-1.2,2.1,25.6,0.8
Cc1c(C(=O)Nc2ccc(Nc3ccccc3)cc2)cccc1[N+](=O)[O-],-63.4,0.0,2.0,63.4,-0.6
